According to ChEMBL document CHEMBL4354867, “Validation and Characterization of Five Distinct Novel Inhibitors of Human Cytomegalovirus” (J Med Chem, 2020):
Active and inactive are the calls of the source. No cut-off for these calls is given here.

What was measured:
Human betaherpesvirus 5 [1] = assay: Antiviral activity against HCMV Towne infected in human HFF cells assessed as reduction in viral entry into host cell by measuring nuclear localization of pp65 at 5 uM treated with compound for 24 hrs followed by viral infection at MOI of 0.01 to 1 PFU/cell measured at 2 hrs post infection by immunofluorescence microscopy; assay type: functional, organism-based; details: strain Towne
In short: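 HFFs on chamber slides pretreated 24 h with compound diluted in serum-free medium, then infected with HCMV Towne for 2 h. Heparin 30 μM as positive entry-block control. Cells methanol-fixed, then stained with anti-pp65 (1:50) and rhodamine anti-mouse IgG, with DAPI. Nuclear pp65 viewed by fluorescence microscopy at 40x; repeated three times.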

Human betaherpesvirus 5 [2] = assay: (§1) Antiviral activity against pp28-luciferase expressing HCMV Towne infected in human HFF cells assessed as reduction in viral replication treated with compound at 24 hrs post viral infection at MOI of 1 PFU/cell and measured after 3 days by luciferase reporter gene assay; assay type: functional, organism-based; details: strain Towne
In short: (§2)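 Time-of-addition in HFFs infected with HCMV Towne (MOI 1). Add-on: compound added at 0, 6, 24 or 48 hpi. Removal: compound added right after infection and washed out after 0, 6, 24 or 48 h. Luciferase read at 72 hpi.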

Human betaherpesvirus 5 [3] = assay: Antiviral activity against HCMV Towne infected in human HFF cells assessed as reduction in viral DNA yields in the supernatant at 5 uM treated with compound following viral infection at MOI of 0.1 PFU/cell by US17 real time PCR analysis; assay type: functional, organism-based; details: strain Towne
In short: (§3)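 At set time points supernatants were harvested and cells lysed for DNA. Cell-associated viral DNA and supernatant viral DNA quantified by real-time PCR targeting a 151-bp conserved US17 region.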

Human betaherpesvirus 5 [4] = assay: as §1, with “immediately after” for “at 24 hrs post”, “PFU/cell followed by compound washout after 6 hrs” for “PFU/cell”; assay type: functional; details: strain Towne; in short: as §2
[5] = Antiviral activity against Mouse Cytomegalovirus Smith (ATCC VR-1399) infected in mouse MEF cells assessed as reduction in plaque formation measured after 3 days by crystal violet staining based assay; assay type: functional, cell-based, Murine cytomegalovirus (strain Smith); details: Murid betaherpesvirus 1, ATCC VR-1399, MEF, 72 h; read-out: EC50
In short: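 Plaque reduction with MCMV Smith in mouse embryonic fibroblasts, with compound in a carboxymethylcellulose overlay. Assay ended at 3 days and plaques counted after crystal violet staining.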

Human gammaherpesvirus 4 = assay: Antiviral activity against EBV infected in human AKATA cells assessed as reduction in IgG-induced lytic virus replication measured at 48 hrs post-lytic induction by qRT-PCR analysis; assay type: functional, organism-based; details: human gammaherpesvirus 4, 48 h; read-out: EC50
Human alphaherpesvirus 2 = assay: Antiviral activity against HSV 2 infected in African green monkey Vero cells assessed as reduction in plaque formation incubated for 36 hrs by crystal violet staining based assay; assay type: functional, organism-based; details: Human alphaherpesvirus 2, Vero, 36 h; read-out: EC50
In short: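 Plaque reduction in Vero cells: virus adsorbed 60 min, then compound added in a carboxymethylcellulose overlay. Plaques counted after 36 h by crystal violet staining.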

Human betaherpesvirus 5 [6] = assay: Antiviral activity against HCMV Towne infected in human HFF cells assessed as reduction in viral DNA replication at 5 uM treated with compound following viral infection at MOI of 0.1 PFU/cell by US17 real time PCR analysis; assay type: functional, organism-based; details: strain Towne; in short: as §3
HFF = assay: Cytotoxicity against human HFF cells assessed as reduction in cell viability incubated for 72 hrs or 10 days by MTT assay; assay type: cell-based
In short: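 MTT assay on uninfected cells exposed to compound for 72 h or 8–10 days, matching the antiviral assay durations. MTT (5 mg/mL stock in PBS) added, then 2–3 h at 37 °C. Formazan absorbance read at 560 nm.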

SMILES	Activity (Human betaherpesvirus 5 [1])	Activity (Human betaherpesvirus 5 [2])	Activity (Human betaherpesvirus 5 [3])	Activity (Human betaherpesvirus 5 [4])	EC50 [5] [nM]	EC50 (Human gammaherpesvirus 4) [nM]	EC50 (Human alphaherpesvirus 2) [nM]	Activity (Human betaherpesvirus 5 [6])	CC50 (HFF) [nM]
Nc1nc2c(ncn2COC(CO)CO)c(=O)[nH]1 [GANCICLOVIR]	inactive	inactive	Active	Active	960	5200	580	Active	
Nc1nc(O)c2ncn(COC(CO)CO)c2n1 [GANCICLOVIR]									> 200000
